Read-outs that look alike come from different tables or passages of the source. No end group written: not given here.
What was measured:
G-actin = assay: Interaction of WH2 peptides with G-actin; assay type: binding
F-actin [1] = assay: F-actin co-sedimentation; assay type: binding; conditions: co-sedimentation assays, data not shown
actin = assay: Steady state actin critical concentration; assay type: biochemical; conditions: for steady state critical concentration for actin assembly (Cc): saturating Srv2 or WH2 peptide, actin alone Cc = 0.21
[2] = tested on: Cof1-bound ADP-actin monomers; assay: Nucleotide exchange on Cof1-bound ADP-actin monomers; assay type: biochemical, rabbit
Outline: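 Rabbit muscle ADP-actin (2 μM) was kept in G-buffer without ATP (10 mM Tris pH 7.5, 0.2 mM CaCl2, 0.2 mM DTT). It was mixed with 20 mM Tris pH 8.0, 50 mM NaCl, alone or containing Cof1 and/or varying full-length Srv2 (yeast profilin from E. coli where used), then added to ε-ATP. The fluorescence rise at 350/410 nm was monitored for at least 600 s.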

[3] = Fluorescence-monitored urea denaturation; assay type: physicochemical
Outline: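 Full-length 6xHis-tagged wild type and mutant Srv2 were expressed in E. coli BL21-RP (DE3), purified by IMAC then Superose 6 gel filtration in 20 mM Tris pH 8.0, 50 mM NaCl, 1 mM DTT, and stored at -80°C. Unfolding was followed by fluorescence as a function of urea concentration, with fluorescence normalized.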

F-actin [4] = assay: Pi release assay of steady state actin filament turnover in the presence of Cof1; assay type: biochemical, rabbit; conditions: 8 μM actin, 25°C
Outline: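 Cof1 and full-length Srv2 were premixed with 2 mM MgCl2, 0.5 mM ATP, 50 mM KCl, 0.2 mM MESG and 0.1 units PNP. Rabbit muscle actin monomers were added to start polymerization. Once the reaction reached steady state, Pi release was read for 15 min. After path-length correction, steady-state slopes were obtained by linear fit.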

[5] = molecular target: Rabbit skeletal muscle actin, monomeric (G-actin) (rabbit) (UniProt P68135); assay: inhibition of nucleotide exchange on actin
[6] = molecular target: Rabbit skeletal muscle actin, monomeric (G-actin) (rabbit) (UniProt P68135); assay: inhibition of nucleotide exchange on actin; remark: listed apart in the source
NBD-labeled G-actin = conditions: ref Mattila et al., 2004; cited from earlier work

For “306-349: WH2 domain-containing peptide of Srv2, a.a. 306-349 (GIGAVFAELNQGENITKGLKKVDKSQQTHKNPELRQSSTVSSTG; UniProt P17555 306-349, looked up, fragment)”, the “interaction with G-actin (in words)” value (G-actin) was “both WH2 peptides interacted with G-actin” and the “binding affinity for F-actin (in words)” value (F-actin [1]) was “Neither WH2 peptide showed any detectable binding affinity for F-actin”.

In the case of “Srv2-WT: full-length 6xHis-tagged wild type yeast Srv2/CAP protein purified from E. coli”, the “steady state critical concentration for actin assembly (Cc)” value (actin; data not shown) is reported as 2.4 µM, the “increase of critical concentration versus actin alone” value (actin; versus actin alone, data not shown) is reported as 10 fold and the “Srv2 concentration of peak effect on nucleotide exchange rate” value ([2]; 2 μM ADP-G-actin, 5 μM Cof1, 25°C (Fig. 7A)) is reported as 300 to 400 nM. The “folding / stability by urea denaturation (in words)” value [3] was “folded correctly”, the “urea concentration of unfolding” value [3] was ~ 5 M urea and the “effect on actin turnover (Pi release) (in words)” value (F-actin [4]; 4 μM Cof1, 0-500 nM protein) was “increased the rate of turnover in a concentration-dependent manner”. The “rate increase of actin turnover (Pi release), peak” value (F-actin [4]; 4 μM Cof1, Srv2 0-500 nM, 360 nm (Fig. 8A)) was 4 fold.

“Srv2/CAP WH2 peptide (a.a. 295-349), wild type (from UniProt P17555 295-349) (domain or fragment)” showed a Kd [5] of 1400 nM and a Kd [6] of 1500 nM.

In the case of “WH2 peptide: 6xHis-tagged WH2 domain of S. cerevisiae Srv2, a.a. 295-349, purified from E. coli (TPATSSDANKGGIGAVFAELNQGENITKGLKKVDKSQQTHKNPELRQSSTVSSTG; also: 6xHis tag, end not given here)”, the “effect on steady state critical concentration (in words)” value (actin; actin + WH2 versus actin alone) is reported as “did not alter the steady state critical concentration for actin assembly”, the “steady state critical concentration for actin assembly (Cc)” value (actin; data not shown) is reported as 0.26 µM and the “interaction with G-actin (in words)” value (G-actin) is reported as “both WH2 peptides interacted with G-actin”. For the same molecule, the “binding affinity for F-actin (in words)” value (F-actin [1]) was “Neither WH2 peptide showed any detectable binding affinity for F-actin”.

B1: fragment of Srv2/CAP containing the WH2 domain (a.a. 253-373): purified fragment of Srv2/CAP from an earlier study (Mattila et al., 2004) (protein, UniProt P17555 253-373, looked up, fragment)
chain: MAQSTKNTGATSSPSPASATAAPAPPPPPPAPPASVFEISNDTPATSSDANKGGIGAVFAELNQGENITKGLKKVDKSQQTHKNPELRQSSTVSSTGSKSGPPPRPKKPSTLKTKRPPRKE
In the case of B1, the “binding affinity for NBD-labeled G-actin (in words)” value (NBD-labeled G-actin) is listed as “no detectable binding affinity for NBD-labeled G-actin”.

B2: profilin: Yeast profilin (Pfy1) purified from E. coli (protein, UniProt P07274 1-126, looked up)
Profilin: MSWQAYTDNLIGTGKVDKAVIYSRAGDAVWATSGGLSLQPNEIGEIVQGFDNPAGLQSNGLHIQGQKFMLLRADDRSIYGRHDAEGVVCVRTKQTVIIAHYPPTVQAGEATKIVEQLADYLIGVQY
For B2, the “effect on nucleotide exchange on Cof1-bound ADP-actin, protein alone (in words)” value ([2]; 2 μM ADP-G-actin, 5 μM Cof1, 50 μM ε-ATP, 25°C) was “no detectable activity” and the “effect of profilin on Srv2-WT promotion of nucleotide exchange (in words)” value ([2]; 5 μM yeast profilin with 400 nM full-length Srv2-WT, 5 μM Cof1 (Fig. 7F)) was “does not enhance Srv2’s effects”.
